In ChEMBL document CHEMBL1125273, “Synthesis and biological evaluation of quinocarcin derivatives: thioalkyl-substituted quinones and hydroquinones” (J Med Chem, 1991):
≈ marks a conversion by molar mass, not a printed value.

Key:
[1] = Ratio of the ILS tested compound/quinocarcin was determined in CD2F1 mice on days 1-5.; format: functional, Mus musculus
Method in brief: (§1)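 CD2F1 mice (5 per group) received 10^6 P388 cells ip. Drug was given ip on day 1 or on days 1–5. ILS was taken as (T/C − 1) × 100 from median survival times, and each compound's ILS was divided by the ILS of quinocarcin.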

HeLa = experiment: In vitro concentration required to inhibit the growth of HeLa S3 cells by 50%; format: functional, cell-based; conditions: Homo sapiens
Method in brief: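 HeLa S3 cells (5 × 10⁴) seeded in Eagle's MEM with 10% FBS and 0.06 mg/mL kanamycin; graded drug concentrations, diluted in growth medium, added 24 h after seeding. Incubated 72 h at 37 °C, humidified 5% CO₂. Monolayers then washed, detached with 0.05% trypsin/0.02% EDTA and counted electronically; IC50 taken as concentration giving 50% growth inhibition.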

Homo sapiens [2] = experiment: Ratio of ILS tested compound/quinocarcin against human mammary carcinoma MX-1 cell line implanted subcutaneously in mice and the compound administered intravenously at a dose of 4.41 mg/kg on days 1-5.; format: functional; conditions: route intravenous
CCRF S-180 [3] = experiment: Ratio of ILS tested compound/quinocarcin against murine sarcoma S-180 tumor cell line implanted subcutaneously in mice and the compound administered intravenously at a dose of 4.41 mg/kg on days 1-5.; format: functional, Mus musculus; conditions: route intravenous
[4] = Antitumor activity in vivo in CD2F1 mice measured in terms of percent increase in lifespan calculated at a dose of 6.25 mg/kg intraperitoneally on days 1-5.; format: functional; conditions: Mus musculus, ip, route intraperitoneal
Method in brief: (§2)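 P388 lymphocytic leukemia cells (1×10^6) were implanted ip into CD2F1 mice (about 22 g), five mice per group. Drug was given ip from the day after implantation, either once (day 1) or daily on days 1–5. ILS = (T/C − 1) × 100, where T and C are the median survival times of treated and control mice.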

[5] = Antitumor activity in vivo in CD2F1 mice measured in terms of percent increase in lifespan calculated at a dose of 12.5 mg/kg intraperitoneally on day one.; format: functional; conditions: Mus musculus, ip, route intraperitoneal; method in brief: as §2
[6] = Ratio of the ILS tested compound/quinocarcin was determined for day one in CD2F1 mice.; format: functional, Mus musculus; method in brief: as §1
[7] = Antitumor activity in vivo in CD2F1 mice measured in terms of percent increase in lifespan calculated at a dose of 37.5 mg/kg intraperitoneally on day one.; format: functional; conditions: Mus musculus, ip, route intraperitoneal; method in brief: as §2
[8] = Antitumor activity in vivo in CD2F1 mice measured in terms of percent increase in lifespan calculated at a dose of 25 mg/kg intraperitoneally on day one.; format: functional; conditions: Mus musculus, ip, route intraperitoneal; method in brief: as §2
CCRF S-180 [9] = experiment: Ratio of ILS tested compound/quinocarcin against murine sarcoma S-180 tumor cell line implanted subcutaneously in mice and the compound administered intravenously at a dose of 12.5 mg/kg on days 1-5.; format: functional, Mus musculus; conditions: route intravenous
[10] = Antitumor activity in vivo in CD2F1 mice measured in terms of percent increase in lifespan calculated at a dose of 12.5 mg/kg intraperitoneally on days 1-5.; format: functional; conditions: Mus musculus, ip, route intraperitoneal; method in brief: as §2
Homo sapiens [11] = experiment: Ratio of ILS tested compound/quinocarcin against human mammary carcinoma MX-1 cell line implanted subcutaneously in mice and the compound administered intravenously at a dose of 9.35 mg/kg on days 1-5.; format: functional; conditions: route intravenous
Homo sapiens [12] = experiment: Ratio of ILS tested compound/quinocarcin against human mammary carcinoma MX-1 cell line implanted subcutaneously in mice and the compound administered intravenously at a dose of 5.96 mg/kg on days 1-5.; format: functional; conditions: route intravenous
Co-3 [13] = experiment: Ratio of ILS tested compound/quinocarcin against Co-3 tumor cell line implanted subcutaneously in mice and the compound administered intravenously at a dose of 5.58 mg/kg on days 1-5.; format: functional, Homo sapiens; conditions: route intravenous
[14] = Antitumor activity in vivo in CD2F1 mice measured in terms of percent increase in lifespan calculated at a dose of 3.13 mg/kg intraperitoneally on days 1-5.; format: functional; conditions: Mus musculus, ip, route intraperitoneal; method in brief: as §2
Co-3 [15] = experiment: Ratio of ILS tested compound/quinocarcin against Co-3 tumor cell line implanted subcutaneously in mice and the compound administered intravenously at a dose of 9.18 mg/kg on days 1-5.; format: functional, Homo sapiens; conditions: route intravenous
Homo sapiens [16] = experiment: Ratio of ILS tested compound/quinocarcin against human mammary carcinoma MX-1 cell line implanted subcutaneously in mice and the compound administered intravenously at a dose of 3.55 mg/kg on days 1-5.; format: functional; conditions: route intravenous
Homo sapiens [17] = experiment: Ratio of ILS tested compound/quinocarcin against human mammary carcinoma MX-1 cell line implanted subcutaneously in mice and the compound administered intravenously at a dose of 5.58 mg/kg on days 1-5.c means number of cured mice.; format: functional; conditions: route intravenous
St-4 [18] = experiment: Ratio of ILS tested compound/quinocarcin against St-4 tumor cell line implanted subcutaneously in mice and the compound administered intravenously at a dose of 5.58 mg/kg on days 1-5.; format: functional, Homo sapiens; conditions: route intravenous
[19] = Antitumor activity in vivo in CD2F1 mice measured in terms of percent increase in lifespan calculated at a dose of 6.25 mg/kg intraperitoneally on day one.; format: functional; conditions: Mus musculus, ip, route intraperitoneal; method in brief: as §2
St-4 [20] = experiment: Ratio of ILS tested compound/quinocarcin against St-4 tumor cell line implanted subcutaneously in mice and the compound administered intravenously at a dose of 9.18 mg/kg on days 1-5.; format: functional, Homo sapiens; conditions: route intravenous
CCRF S-180 [21] = experiment: Ratio of ILS tested compound/quinocarcin against murine sarcoma S-180 tumor cell line implanted subcutaneously in mice and the compound administered intravenously at a dose of 5.85 mg/kg on days 1-5.; format: functional, Mus musculus; conditions: route intravenous
[22] = Antitumor activity in vivo in CD2F1 mice measured in terms of percent increase in lifespan calculated at a dose of 200 mg/kg intraperitoneally on day one.; format: functional; conditions: Mus musculus, ip, route intraperitoneal; method in brief: as §2

**Q.** Which results are given for `CSC1=C(SC)C(=O)C2=C(C[C@H]3[C@H]4[C@H](C(=O)O)C[C@@H](C(C#N)N3[C@H]2CO)N4C)C1=O` (some centres not stated)?
**A.** R [1]: 0.59; IC50 (HeLa): 0.13 µg/mL (≈ 0.289 µM); T/C (Homo sapiens [2]): 0.67; T/C (CCRF S-180 [3]): 1.06; ILS at 6.25 mg/kg [4]: 71%; ILS at 12.5 mg/kg [5]: 53%; R [6]: 1.23

**Q.** What does the source list for `COc1c2c(c(OC)c(SC(C)C)c1SC(C)C)[C@@H]1COC3[C@@H]4C[C@@H](C(=O)O)[C@H]([C@H](C2)N31)N4C` (some centres not stated)?
**A.** ILS at 37.5 mg/kg [7]: 9%; IC50 (HeLa): 0.05 µg/mL (≈ 0.0983 µM)

**Q.** With `CC(C)SC1=C(SC(C)C)C(=O)C2=C(C[C@H]3[C@H]4[C@H](C(=O)O)C[C@@H](C(C#N)N3[C@H]2CO)N4C)C1=O` (some centres not stated) as the compound, how does the R [1] read?
**A.** Its R is 1.35.

**Q.** What about the ILS at 25 mg/kg [8] of the same compound?
**A.** Its ILS at 25 mg/kg is 65%.

**Q.** And the T/C (CCRF S-180 [9])?
**A.** Its T/C is 0.37.

**Q.** And the ILS at 12.5 mg/kg [10]?
**A.** Its ILS at 12.5 mg/kg is 119%.

**Q.** And the IC50 (HeLa)?
**A.** The IC50 was 0.012 µg/mL (≈ 0.0237 µM).

**Q.** What about the T/C (Homo sapiens [11]) of the same compound?
**A.** The T/C was 0.22.

**Q.** What about the T/C (Homo sapiens [12]) of the same compound?
**A.** Its T/C is 0.83.

**Q.** And the R [6]?
**A.** Its R is 1.48.

**Q.** What does the source list for `CSC1=C(SC)C(=O)C2=C(C[C@H]3[C@H]4[C@H](C(=O)O)C[C@@H](C5OC[C@@H]2N53)N4C)C1=O` (some centres not stated)?
**A.** R [1]: 0.88; T/C (Co-3 [13]): 0.43; ILS at 3.13 mg/kg [14]: 91%; IC50 (HeLa): 0.019 µg/mL (≈ 0.045 µM); T/C (Co-3 [15]): 0.21; T/C (Homo sapiens [16]): 0.21; T/C (Homo sapiens [17]): 0.006; T/C (St-4 [18]): 0.56; ILS at 6.25 mg/kg [19]: 48%; T/C (St-4 [20]): 0.2; T/C (CCRF S-180 [21]): 0.86; R [6]: 1.85

**Q.** Which ILS at 200 mg/kg [22] does the source give for `CCOC(=O)CSc1c(O)c2c(c(O)c1SCC(=O)OCC)[C@H](CO)N1C(C#N)[C@@H]3C[C@@H](C(=O)O)[C@H]([C@@H]1C2)N3C` (some centres not stated) here?
**A.** The ILS at 200 mg/kg was 37%.

**Q.** And the IC50 (HeLa)?
**A.** Its IC50 is greater than 10 µg/mL.

**Q.** What about the R [6] of the same compound?
**A.** Its R is 0.9.
